TRPC4 act: activators of mouse TRPC4 channel; B-score at 10 µM; HEK293 TRPC4beta/mu-opioid, Fluo4 calcium fluorescence; hits give high values; 310,000 compounds, 0.49% hits; Q9QUQ5;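 active = B-score above 5 SD of library B-scores, and initial fluorescence ratio not above library mean plus 5 SD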;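 also: positive B-score marks a calcium rise read as TRPC4 activation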
Target sequence (Q9QUQ5 whole entry, looked up): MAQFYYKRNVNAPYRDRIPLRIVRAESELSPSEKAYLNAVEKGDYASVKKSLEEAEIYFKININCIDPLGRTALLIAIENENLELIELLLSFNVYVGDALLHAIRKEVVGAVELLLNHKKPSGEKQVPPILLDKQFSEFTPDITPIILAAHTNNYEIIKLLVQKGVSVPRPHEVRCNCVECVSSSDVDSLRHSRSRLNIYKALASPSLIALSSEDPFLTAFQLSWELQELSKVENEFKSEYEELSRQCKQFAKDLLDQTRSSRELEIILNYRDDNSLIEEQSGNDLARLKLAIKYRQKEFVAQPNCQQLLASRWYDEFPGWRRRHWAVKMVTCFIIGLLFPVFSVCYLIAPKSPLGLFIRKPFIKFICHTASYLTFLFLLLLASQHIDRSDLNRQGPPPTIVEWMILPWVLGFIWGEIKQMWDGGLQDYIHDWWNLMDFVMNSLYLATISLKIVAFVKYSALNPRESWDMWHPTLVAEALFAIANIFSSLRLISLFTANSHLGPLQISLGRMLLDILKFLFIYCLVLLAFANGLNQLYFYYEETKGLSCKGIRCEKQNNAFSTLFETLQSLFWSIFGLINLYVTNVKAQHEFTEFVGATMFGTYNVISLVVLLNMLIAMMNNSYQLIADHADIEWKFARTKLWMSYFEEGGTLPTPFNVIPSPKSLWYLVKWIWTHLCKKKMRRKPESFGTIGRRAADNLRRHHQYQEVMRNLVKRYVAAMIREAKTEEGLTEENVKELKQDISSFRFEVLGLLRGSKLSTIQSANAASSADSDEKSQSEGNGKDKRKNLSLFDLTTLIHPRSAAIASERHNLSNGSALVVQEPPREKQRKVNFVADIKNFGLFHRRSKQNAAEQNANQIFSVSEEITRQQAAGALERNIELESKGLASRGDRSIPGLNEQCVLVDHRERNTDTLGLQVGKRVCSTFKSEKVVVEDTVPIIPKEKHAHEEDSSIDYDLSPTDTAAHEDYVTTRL
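Technique: kinetic Fluo4 calcium fluorescence; Test system: TRPC4beta and mu-opioid receptor HEK293 stable cells; Measure: B-scored integrated calcium fluorescence ratio; Benchmarks: low control buffer alone, high control maximal DAMGO; Schedule: 45 min room-temperature Fluo4 loading, 110 s read.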
Kir21 inh: inhibitors of mouse Kir2.1 inward-rectifier potassium channel; HEK293-Kir2.1, FluxOR thallium flux fluorescence; hits give low values; AID 1672; 310,000 compounds, 0.85% hits; P35561; B-score at 10 µM;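 active = fluorescence ratio B-score at or below minus 3 SD of library scores, with starting-brightness B-score within 2 SD, cut at about -4.2 in these data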;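 also: channel flux triggered by added potassium and thallium sulfate stimulus; B-score of peak minus minimum fluorescence over baseline after thallium stimulus; more negative B-score means stronger Kir2.1 block with less thallium influx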
TRPC6 activator: mouse TRPC6 channel activation; HEK293-TRPC6 membrane potential dye fluorescence; hits give high values; B-score at 10 µM; 310,000 compounds, 0.13% hits;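 active = B-score of the integrated fluorescence ratio above library mean plus 3 SD, and starting fluorescence ratio within library mean plus 5 SD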;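 also: higher score means more depolarization so channel activation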
TRPC4 block: inhibitors of mouse TRPC4 channel. Q9QUQ5. HEK293 TRPC4beta/mu-opioid, DAMGO-evoked Fluo4 calcium flux; hits give low values. B-score at 10 µM. 300,000 compounds, 0.39% hits. AID 2247;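 active = B-score over 3 SD under the library average, no early fluorescence shift, positive overall ratio signal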
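Assay system: TRPC4beta/mu-opioid receptor HEK293 cell line; compound dosing: single concentration per test compound; detection: Fluo4 Ca2+ flux fluorescence; evaluation: per-well B score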
TRPC6 inh: inhibitors of mouse TRPC6 channel; AID 2553; HEK293-TRPC6, membrane potential dye, ACh-evoked depolarization; hits give low values; B-score at 10 µM; 310,000 compounds, 1.1% hits;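 active = B-score under library mean minus 3 SD, initial fluorescence not abnormally high, positive integrated signal ratio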;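 also: B-score derived from integrated fluorescence ratio over the kinetic read; more negative B-score means stronger inhibition of depolarization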
TRPC4 PAM: allosterically enhances the mouse TRPC4 cation channel; Q9QUQ5; HEK293 TRPC4beta/mu-opioid, DAMGO EC20, Fluo-4 Ca2+ flux; hits give high values; B-score at 10 µM; 310,000 compounds, 0.42% hits; AID 2227;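 active = B-score of calcium response area above 5 SD of library B-scores, with initial fluorescence ratio within 5 SD of library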;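 also: B-score of integrated fluorescence ratio over time as area under calcium response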
Numbers without * were called inactive. Rows were chosen to be rich in hits. Some 3% of all compounds tested hit in one or more screens of this group.

What do the screens show for `COc1ccccc1CCC(=O)Nc1cc(S(=O)(=O)N2CCCCC2)ccc1N1CCN(C)CC1`?
TRPC4 act: 134*; Kir21 inh: -0.27; TRPC6 activator: inactive; TRPC4 block: inactive; TRPC6 inh: inactive; TRPC4 PAM: inactive

What do the screens show for `Cc1cc(C)c(S(=O)(=O)NCc2cccs2)cc1C`?
TRPC4 act: inactive; Kir21 inh: -2.1; TRPC6 activator: inactive; TRPC4 block: inactive; TRPC6 inh: inactive; TRPC4 PAM: 13*

How did Cc1ccc(CN2CCN(Cc3ccccc3C(F)(F)F)CC2)cc1 do in these assays?
TRPC4 act: inactive; Kir21 inh: -4.5*; TRPC6 activator: inactive; TRPC4 block: inactive; TRPC6 inh: inactive; TRPC4 PAM: inactive

What do the screens show for `CCc1cc2ccccc2nc1SCC(=O)N1CCN(C(=O)c2ccco2)CC1`?
TRPC4 act: inactive; Kir21 inh: -4.4*; TRPC6 activator: inactive; TRPC4 block: inactive; TRPC6 inh: inactive; TRPC4 PAM: inactive

How did CC(=O)N1c2ccccc2Sc2ccccc21 do in these assays?
TRPC4 act: inactive; Kir21 inh: -1.3; TRPC6 activator: inactive; TRPC4 block: inactive; TRPC6 inh: inactive; TRPC4 PAM: inactive

How did FC(F)(F)c1cnc(N2CCCN(C(=S)Nc3ccccc3)CC2)c(Cl)c1 do in these assays?
TRPC4 act: 159*; Kir21 inh: 0.56; TRPC6 activator: inactive; TRPC4 block: inactive; TRPC6 inh: inactive; TRPC4 PAM: inactive

How did Cc1ccc(/C=C2\SC(N3CCCC3)=NC2=O)cc1 do in these assays?
TRPC4 act: inactive; Kir21 inh: -0.09; TRPC6 activator: inactive; TRPC4 block: inactive; TRPC6 inh: inactive; TRPC4 PAM: inactive

How did Cc1ccc(NC(=O)CSCC(=O)Nc2cc(Cl)ccc2N2CCOCC2)cc1 do in these assays?
TRPC4 act: inactive; Kir21 inh: -1.7; TRPC6 activator: inactive; TRPC4 block: inactive; TRPC6 inh: inactive; TRPC4 PAM: inactive

How did Cn1c(=O)oc2cc(S(=O)(=O)Nc3cccc([N+](=O)[O-])c3)ccc21 do in these assays?
TRPC4 act: inactive; Kir21 inh: 0.56; TRPC6 activator: inactive; TRPC4 block: inactive; TRPC6 inh: inactive; TRPC4 PAM: inactive

Results for CCOc1ccccc1CN1CCC(n2nccc2NC(=O)CCCc2ccccc2)CC1 ?
TRPC4 act: inactive; Kir21 inh: -1.6; TRPC6 activator: inactive; TRPC4 block: inactive; TRPC6 inh: inactive; TRPC4 PAM: inactive

How did Cc1ccccc1CSc1nccn1-c1ccccc1 do in these assays?
TRPC4 act: inactive; Kir21 inh: -4.4*; TRPC6 activator: inactive; TRPC4 block: inactive; TRPC6 inh: inactive; TRPC4 PAM: inactive

Results for CCNC(=S)N/N=C/c1cc(C)n(-c2ccc(Cl)cc2)c1C ?
TRPC4 act: inactive; Kir21 inh: 1.3; TRPC6 activator: inactive; TRPC4 block: inactive; TRPC6 inh: inactive; TRPC4 PAM: 22*

How did COC(=O)N1CCN(c2ccc(C)c(C)c2)CC1 do in these assays?
TRPC4 act: inactive; Kir21 inh: 1.2; TRPC6 activator: inactive; TRPC4 block: inactive; TRPC6 inh: inactive; TRPC4 PAM: inactive

How did CC1CC(C)CN(S(=O)(=O)c2cccc3cccnc23)C1 (stereo not drawn) do in these assays?
TRPC4 act: inactive; Kir21 inh: -5.2*; TRPC6 activator: inactive; TRPC4 block: inactive; TRPC6 inh: inactive; TRPC4 PAM: inactive

How did Cc1ccc(CNC(=O)[C@H](C)NC(=O)C2CCN(C(=O)[C@@H]3CCCN3C(=O)OC(C)(C)C)CC2)cc1 do in these assays?
TRPC4 act: inactive; Kir21 inh: 0.36; TRPC6 activator: inactive; TRPC4 block: inactive; TRPC6 inh: inactive; TRPC4 PAM: inactive

What do the screens show for `COc1ccccc1C(CC(=O)Nc1ccc(Cl)cc1)c1ccc(OC(C)C)cc1` (stereo not drawn)?
TRPC4 act: inactive; Kir21 inh: -1.2; TRPC6 activator: inactive; TRPC4 block: inactive; TRPC6 inh: inactive; TRPC4 PAM: inactive

Results for O=C(NCCCSc1ccccc1)c1cc(Br)ccc1O ?
TRPC4 act: inactive; Kir21 inh: -0.73; TRPC6 activator: inactive; TRPC4 block: inactive; TRPC6 inh: inactive; TRPC4 PAM: inactive

Results for CCOC(=O)C1CCN(c2nc3ccccc3nc2C(C#N)C(=O)OCCOC)CC1 (stereo not drawn) ?
TRPC4 act: inactive; Kir21 inh: 1.1; TRPC6 activator: inactive; TRPC4 block: -7*; TRPC6 inh: inactive; TRPC4 PAM: inactive

What do the screens show for `COc1ccc(CCNCC(O)COc2cccc(Br)c2)cc1OC` (stereo not drawn)?
TRPC4 act: inactive; Kir21 inh: -1.4; TRPC6 activator: inactive; TRPC4 block: inactive; TRPC6 inh: inactive; TRPC4 PAM: inactive

Results for CN1CCN(CCCN2c3ccccc3Sc3ccc(C(F)(F)F)cc32)CC1 ?
TRPC4 act: inactive; Kir21 inh: -4.4*; TRPC6 activator: inactive; TRPC4 block: inactive; TRPC6 inh: inactive; TRPC4 PAM: inactive

What do the screens show for `O=C(COc1ccc(Br)cc1Cl)NC1CCN(Cc2ccccc2)CC1`?
TRPC4 act: inactive; Kir21 inh: -10*; TRPC6 activator: inactive; TRPC4 block: inactive; TRPC6 inh: inactive; TRPC4 PAM: inactive

Results for O=C(CCCCCNC(=O)c1ccccc1)N=Nc1c(O)[nH]c2c(Br)cc(Br)cc12 ?
TRPC4 act: inactive; Kir21 inh: 0; TRPC6 activator: inactive; TRPC4 block: inactive; TRPC6 inh: inactive; TRPC4 PAM: inactive

Results for Cc1ccc(S(=O)(=O)NCC(=O)OCC(=O)NCc2cccs2)cc1 ?
TRPC4 act: inactive; Kir21 inh: 0.03; TRPC6 activator: inactive; TRPC4 block: inactive; TRPC6 inh: inactive; TRPC4 PAM: inactive

What do the screens show for `O=C(O)CCN1C(=O)c2ccc(Oc3ccc([N+](=O)[O-])cc3)cc2C1=O`?
TRPC4 act: inactive; Kir21 inh: 1.8; TRPC6 activator: inactive; TRPC4 block: inactive; TRPC6 inh: inactive; TRPC4 PAM: inactive

How did CSCC[C@H](NC(=O)OC(C)(C)C)C(=O)N/N=C/c1cccc2cccnc12 do in these assays?
TRPC4 act: inactive; Kir21 inh: -0.86; TRPC6 activator: inactive; TRPC4 block: inactive; TRPC6 inh: inactive; TRPC4 PAM: 10*

How did O=C(Nc1nc2ccccc2s1)C1CCCN1S(=O)(=O)c1ccc(Cl)cc1 (stereo not drawn) do in these assays?
TRPC4 act: inactive; Kir21 inh: 0.2; TRPC6 activator: inactive; TRPC4 block: inactive; TRPC6 inh: inactive; TRPC4 PAM: inactive

Results for Cc1c(C(=O)NC2CCCc3ccccc32)cccc1[N+](=O)[O-] (stereo not drawn) ?
TRPC4 act: inactive; Kir21 inh: -0.07; TRPC6 activator: inactive; TRPC4 block: inactive; TRPC6 inh: inactive; TRPC4 PAM: inactive
